According to ChEMBL document CHEMBL3763156, “Imidazole-based pinanamine derivatives: Discovery of dual inhibitors of the wild-type and drug-resistant mutant of the influenza A virus” (Eur J Med Chem, 2016):

Columns and labels:
[1] = test system: Influenza A virus; test: Antiviral activity against amantadine-resistant Influenza A virus A/WSN/33(H1N1) expressing M2 S31N mutant ion channel infected in MDCK cells assessed as protection against virus induced cytopathic effect after 48 hrs by microscopic analysis; assay type: functional, organism-based, A/WSN/1933(H1N1)
Method in brief: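 MDCK cells were grown 24 h to a confluent monolayer and rinsed twice. They were infected with 100 TCID50 virus for 2 h at 37 °C in 5% CO2, and the inoculum was removed. Serial two-fold compound dilutions in DMEM with 1.5 µg/mL trypsin were added for 48 h at 34 °C in 5% CO2. CPE percentage was scored microscopically. IC50 came from non-linear regression, as the mean of 2–3 determinations.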

[2] = test system: Influenza A virus; test: Antiviral activity against amantadine-resistant Influenza A virus A/WSN/33(H1N1) expressing M2 S31N mutant ion channel infected in MDCK cells assessed as cell viability after 48 hrs by MTT assay; assay type: functional, organism-based, A/WSN/1933(H1N1)
Method in brief: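 Infected MDCK cells were given compound for 48 h, and the CPE-based result was confirmed by MTT viability. MTT was added from a 5 mg/mL stock for 4 h at 37 °C, stopped with DMSO, and read as absorbance at 490 nm. The 50% effective concentration was calculated by the Reed–Muench method, as the mean of 2–3 determinations.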

[3] = test system: Matrix protein 2 (Influenza A virus (A/Udorn/307/1972(H3N2))), P0DOF8 [S31N]; test: Inhibition of Influenza A virus M2 S31N mutant ion channel expressed in Xenopus oocytes at 100 uM after 2 mins by two-electrode voltage clamp assay; assay type: cell-based
Method in brief: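 A/M2 channel (S31N for line 7, wild type for line 9) was expressed in Xenopus oocytes and recorded by two-electrode voltage clamp. Compound was applied at 100 µM, and the percentage inhibition of channel current was taken after 2 min. Values are mean ± SD.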

[4] = test system: Matrix protein 2 (Influenza A virus (A/Udorn/307/1972(H3N2))), P0DOF8 [S31N]; test: Inhibition of Influenza A virus M2 S31N mutant ion channel expressed in 293Trex cells at 100 uM after 2 mins by patch clamp assay; assay type: cell-based

Row | SMILES | IC50 [1] | IC50 [2] | IC50 ([1]; read-out: IC50) | further results
1 | CCc1nc[nH]c1CN[C@@H]1C[C@@H]2C[C@H]([C@H]1C)C2(C)C | Not Active |  |  | 
2 | CCCc1nc(C(C)C)[nH]c1CN[C@@H]1C[C@@H]2C[C@H]([C@H]1C)C2(C)C |  | 11.3 µM | 8.8 µM | 
3 | CCc1ncc(CN[C@@H]2C[C@@H]3C[C@H]([C@H]2C)C3(C)C)[nH]1 |  |  | 9.5 µM | 
4 | Cc1nc(C2CC2)[nH]c1CN[C@@H]1C[C@@H]2C[C@H]([C@H]1C)C2(C)C |  | 21.4 µM | 9.4 µM | 
5 | C[C@@H]1[C@H]2C[C@@H](C[C@H]1NCc1[nH]cnc1C(C)(C)C)C2(C)C | Not Active |  |  | 
6 | CCCCc1ncc(CN[C@@H]2C[C@@H]3C[C@H]([C@H]2C)C3(C)C)[nH]1 | Not Active |  |  | 
7 | CC(C)c1ncc(CN[C@@H]2C[C@@H]3C[C@H]([C@H]2C)C3(C)C)[nH]1 | Not Active |  |  | 
8 | CC(C)Cc1ncc(CN[C@@H]2C[C@@H]3C[C@H]([C@H]2C)C3(C)C)[nH]1 |  | 18.6 µM | 8.9 µM | 
9 | CCc1nc(C)c(CN[C@@H]2C[C@@H]3C[C@H]([C@H]2C)C3(C)C)[nH]1 | Not Active |  |  | inhibition [3]: 1.73%
10 | NC12CC3CC(CC(C3)C1)C2 [AMANTADINE] |  |  | 337 µM | inhibition [3]: 24.3%
11 | Cc1nc(C(C)C)[nH]c1CN[C@@H]1C[C@@H]2C[C@H]([C@H]1C)C2(C)C | Not Active |  |  | 
12 | C[C@@H]1[C@H]2C[C@@H](C[C@H]1NCc1cnc(C3CCCCC3)[nH]1)C2(C)C | Not Active |  |  | 
13 | C[C@@H]1[C@H]2C[C@@H](C[C@H]1NCc1[nH]cnc1-c1ccccc1)C2(C)C | Not Active |  |  | 
14 | C[C@@H]1[C@H]2C[C@@H](C[C@H]1NCc1cnc(C3CCCC3)[nH]1)C2(C)C | Not Active |  |  | 
15 | Cc1nc[nH]c1CN[C@@H]1C[C@@H]2C[C@H]([C@H]1C)C2(C)C |  |  | 95.5 µM | inhibition [4]: 27%
16 | C[C@@H]1[C@H]2C[C@@H](C[C@H]1NCc1cnc(C(C)(C)C)[nH]1)C2(C)C |  | 11.6 µM | 9.7 µM | 
17 | Cc1ncc(CN[C@@H]2C[C@@H]3C[C@H]([C@H]2C)C3(C)C)[nH]1 | Not Active |  |  | 
18 | CCCc1nc(-c2ccccc2)[nH]c1CN[C@@H]1C[C@@H]2C[C@H]([C@H]1C)C2(C)C |  | 16.1 µM | 12.3 µM | 
19 | CCCc1nc[nH]c1CN[C@@H]1C[C@@H]2C[C@H]([C@H]1C)C2(C)C |  | 7.3 µM | 3.4 µM | inhibition [3]: 3.47%
20 | C[C@@H]1[C@H]2C[C@@H](C[C@H]1NCc1[nH]cnc1C1CC1)C2(C)C | Not Active |  |  | 
21 | C[C@@H]1[C@H]2C[C@@H](C[C@H]1NCc1cnc(-c3ccccc3)[nH]1)C2(C)C |  | 11 µM | 9 µM | 
22 | C[C@@H]1[C@H]2C[C@@H](C[C@H]1NCc1cncn1C)C2(C)C | Not Active |  |  | 
23 | C[C@@H]1[C@H]2C[C@@H](C[C@H]1NCc1cnc(-c3cccs3)[nH]1)C2(C)C | Not Active |  |  | 
24 | C[C@@H]1[C@H]2C[C@@H](C[C@H]1NCc1cnc(C3CC3)[nH]1)C2(C)C |  |  | 29.4 µM | 
25 | CCCc1nc(C2CC2)[nH]c1CN[C@@H]1C[C@@H]2C[C@H]([C@H]1C)C2(C)C |  | 9.7 µM | 7.3 µM | 
